Measurements from ChEMBL document CHEMBL5247621, “From dopamine 4 to sigma 1: Synthesis, SAR and biological characterization of a piperidine scaffold of σ1 modulators” (Eur J Med Chem, 2022).
Blank lines part the entries; values can stand above or below the molecule they belong to.

Tests used:
[1] = molecular target: T1, Sigma non-opioid intracellular receptor 1 (Homo sapiens, UniProt Q99720); assay: Displacement of [3H] Pentazocine from sigma 1 receptor in HEK293 cell membrane; type: cell membranes
D(4) dopamine receptor = molecular target: T2, D(4) dopamine receptor (Homo sapiens, UniProt P21917); assay: Displacement of [3H]N-methylspiperone from D4 receptor in HEK293 cell membrane; type: cell membranes; conditions: read-out: Ki
T2 sequence (P21917 whole entry): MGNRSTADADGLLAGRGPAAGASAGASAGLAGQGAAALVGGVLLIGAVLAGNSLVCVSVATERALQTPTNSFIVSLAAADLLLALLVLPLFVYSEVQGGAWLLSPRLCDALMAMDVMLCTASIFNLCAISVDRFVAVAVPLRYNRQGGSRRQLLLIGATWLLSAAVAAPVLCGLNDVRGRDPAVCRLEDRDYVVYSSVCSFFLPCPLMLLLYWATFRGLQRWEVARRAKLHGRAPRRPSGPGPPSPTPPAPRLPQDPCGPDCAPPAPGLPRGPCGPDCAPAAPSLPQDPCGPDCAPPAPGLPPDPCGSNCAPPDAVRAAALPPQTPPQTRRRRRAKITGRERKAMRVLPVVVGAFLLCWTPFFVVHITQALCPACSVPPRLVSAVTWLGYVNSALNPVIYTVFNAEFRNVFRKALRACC

[2] = molecular target: T1, Sigma non-opioid intracellular receptor 1; assay: Binding affinity to sigma 1 receptor in human Jurkat cells; type: cell-based
[3] = molecular target: Sigma intracellular receptor 2 (Homo sapiens, UniProt Q5BJF2); assay: Displacement of [3H]DTG from sigma-2 receptor in HEK293 cell membrane assessed as inhibition constant; type: cell membranes
Method in brief: (§1)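 Competitive radioligand binding in membranes harvested from HEK293 cells, with one radioligand per target: [3H]N-methylspiperone for D2, D3 and D4; [3H]SCH23390 for D1 and D5; [3H]pentazocine for σ1; [3H]DTG for σ2. Ki derived from inhibition of binding, each run in triplicate.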

D(1A) dopamine receptor = D(1A) dopamine receptor (Homo sapiens, UniProt P21728); assay: Displacement of [3H]SCH23390 from D1 receptor in HEK293 cell membrane assessed as inhibition constant; type: cell membranes; method in brief: as §1
[4] = Half life in mouse plasma at 5 mg/kg, ip measured after 24 hrs; type: ADME, organism-based; conditions: in vivo
Method in brief: (§2)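 Discrete mouse study, single intraperitoneal dose of 5 mg/kg in 10% DMSO/10% Cremophor EL/30% PEG400/50% water. Plasma and brain concentrations followed over 24 h. Parameters estimated by non-compartmental analysis.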

[5] = Half life in mouse brain at 5 mg/kg, ip measured after 24 hrs; type: ADME, organism-based; conditions: in vivo; method in brief: as §2
[6] = Mean residence time in mouse plasma at 5 mg/kg, ip measured after 24 hrs; type: ADME, organism-based; conditions: in vivo; method in brief: as §2
[7] = Mean residence time in mouse brain at 5 mg/kg, ip measured after 24 hrs; type: ADME, organism-based; conditions: in vivo; method in brief: as §2
[8] = Tmax in mouse plasma at 5 mg/kg, ip measured after 24 hrs; type: ADME, organism-based; conditions: in vivo; method in brief: as §2
[9] = Tmax in mouse brain at 5 mg/kg, ip measured after 24 hrs; type: ADME, organism-based; conditions: in vivo; method in brief: as §2
[10] = Cmax in mouse plasma at 5 mg/kg, ip measured after 24 hrs; type: ADME, organism-based; parameters: dose 5 mg/kg, time 24 hrs, route ip; conditions: in vivo; method in brief: as §2
[11] = Cmax in mouse brain at 5 mg/kg, ip measured after 24 hrs; type: ADME, organism-based; parameters: time 24 hrs, dose 5 mg/kg, route ip; method in brief: as §2
[12] = AUC(infinity) in mouse plasma at 5 mg/kg, ip measured after 24 hrs; type: ADME, organism-based; parameters: dose 5 mg/kg, time 24 hrs, route ip; conditions: in vivo; method in brief: as §2
[13] = AUC(infinity) in mouse brain at 5 mg/kg, ip measured after 24 hrs; type: ADME, organism-based; parameters: dose 5 mg/kg, time 24 hrs, route ip; method in brief: as §2
[14] = Ratio of total drug concentration in mouse brain to plasma at 5 mg/kg, ip measured after 1 hr; type: ADME, organism-based
Method in brief: (§3)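 Mice received 5 mg/kg IP in 10% DMSO/10% Cremophor EL/30% PEG400/50% water. Kp is total brain concentration divided by total plasma concentration, taken at 1 h and 5 h post-dose.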

[15] = Ratio of total drug concentration in mouse brain to plasma at 5 mg/kg, ip measured after 5 hrs; type: ADME, organism-based; method in brief: as §3
[16] = Ratio of free drug concentration in mouse brain to plasma at 5 mg/kg, ip measured after 1 hr; type: ADME, organism-based
Method in brief: (§4)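 Mice received 5 mg/kg IP in 10% DMSO/10% Cremophor EL/30% PEG400/50% water. Kp,uu is free brain over free plasma concentration at 1 h and 5 h. Free levels are corrected with unbound fractions measured in mouse plasma protein binding and in mouse brain homogenate binding.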

[17] = Ratio of free drug concentration in mouse brain to plasma at 5 mg/kg, ip measured after 5 hrs; type: ADME, organism-based; conditions: read-out: K(p,uu,brain); method in brief: as §4
D(1B) dopamine receptor = D(1B) dopamine receptor (Homo sapiens, UniProt P21918); assay: Displacement of [3H]SCH23390 from D5 receptor in HEK293 cell membrane assessed as inhibition constant; type: cell membranes; method in brief: as §1
D(2) dopamine receptor = D(2) dopamine receptor (Homo sapiens, UniProt P14416); assay: Displacement of [3H]N-methylspiperone from D2 receptor in HEK293 cell membrane assessed as inhibition constant; type: cell membranes; method in brief: as §1
D(3) dopamine receptor = D(3) dopamine receptor (Homo sapiens, UniProt P35462); assay: Displacement of [3H]N-methylspiperone from D3 receptor in HEK293 cell membrane assessed as inhibition constant; type: cell membranes; method in brief: as §1
[18] = Plasma protein binding in human assessed as unbound fraction; type: ADME, cell-free
Method in brief: (§5)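 Plasma protein binding by equilibrium dialysis in human or mouse plasma, reported as fraction unbound (fu).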

[19] = Plasma protein binding in mouse assessed as unbound fraction; type: ADME; method in brief: as §5
[20] = molecular target: T3, D(4) dopamine receptor (Homo sapiens) (UniProt P21917); assay: Displacement of [3H]N-methylspiperone from D4 receptor in HEK293 cell membrane assessed as inhibition constant at 10 uM relative to control; type: cell membranes; parameters: scale not given: the % may be the effect or the level left
T3 sequence (whole entry): T2 sequence (P21917 whole entry)

[21] = molecular target: T1, Sigma non-opioid intracellular receptor 1; assay: Displacement of [3H] Pentazocine from sigma 1 receptor in HEK293 cell membrane assessed as inhibition constant relative to control; type: cell membranes; parameters: scale not given: the % may be the effect or the level left; method in brief: as §1
[22] = Intrinsic clearance in human liver microsomes; type: ADME, Microsome; conditions: read-out: CLH
Method in brief: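 Intrinsic clearance measured in human liver microsomes. Hepatic clearance predicted from it with the well-stirred organ model, binding terms excluded.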

T1 sequence (Q99720 whole entry): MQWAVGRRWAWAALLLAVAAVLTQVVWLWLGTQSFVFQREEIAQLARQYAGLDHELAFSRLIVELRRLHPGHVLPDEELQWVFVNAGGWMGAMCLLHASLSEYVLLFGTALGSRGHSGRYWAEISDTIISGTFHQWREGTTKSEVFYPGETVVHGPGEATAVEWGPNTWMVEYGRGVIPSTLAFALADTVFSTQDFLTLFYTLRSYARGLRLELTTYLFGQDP
Sequence of D(1B) dopamine receptor (P21918 whole entry): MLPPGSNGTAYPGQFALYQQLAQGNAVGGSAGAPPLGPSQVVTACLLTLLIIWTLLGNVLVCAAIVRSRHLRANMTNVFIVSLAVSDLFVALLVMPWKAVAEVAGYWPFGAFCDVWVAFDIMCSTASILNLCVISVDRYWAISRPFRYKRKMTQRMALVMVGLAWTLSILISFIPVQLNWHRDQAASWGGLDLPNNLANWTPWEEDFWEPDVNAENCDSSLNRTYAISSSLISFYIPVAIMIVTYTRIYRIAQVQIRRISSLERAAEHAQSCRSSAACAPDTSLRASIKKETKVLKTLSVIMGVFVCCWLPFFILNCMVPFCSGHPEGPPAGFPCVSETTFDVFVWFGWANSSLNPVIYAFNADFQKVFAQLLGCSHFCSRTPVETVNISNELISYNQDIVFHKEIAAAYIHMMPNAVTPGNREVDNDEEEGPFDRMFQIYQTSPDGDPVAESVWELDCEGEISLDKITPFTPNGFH
Sequence of D(1A) dopamine receptor (P21728 whole entry): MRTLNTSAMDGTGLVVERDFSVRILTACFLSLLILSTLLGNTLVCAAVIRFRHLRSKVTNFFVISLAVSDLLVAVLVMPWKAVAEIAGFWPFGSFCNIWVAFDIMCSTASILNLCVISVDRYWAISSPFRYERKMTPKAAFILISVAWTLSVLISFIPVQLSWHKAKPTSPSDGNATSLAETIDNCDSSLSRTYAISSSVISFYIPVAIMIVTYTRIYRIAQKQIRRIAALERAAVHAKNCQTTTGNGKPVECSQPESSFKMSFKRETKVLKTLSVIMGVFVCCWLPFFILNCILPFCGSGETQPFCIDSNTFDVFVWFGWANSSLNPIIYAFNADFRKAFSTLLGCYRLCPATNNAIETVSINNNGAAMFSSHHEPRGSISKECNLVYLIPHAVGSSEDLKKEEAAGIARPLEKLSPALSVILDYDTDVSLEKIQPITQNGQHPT
Sequence of Sigma intracellular receptor 2 (Q5BJF2 whole entry): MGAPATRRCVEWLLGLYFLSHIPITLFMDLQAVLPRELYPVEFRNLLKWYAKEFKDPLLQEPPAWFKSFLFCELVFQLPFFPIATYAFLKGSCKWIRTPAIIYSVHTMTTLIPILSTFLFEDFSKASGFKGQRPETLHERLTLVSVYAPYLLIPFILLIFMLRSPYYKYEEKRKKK
Sequence of D(3) dopamine receptor (P35462 whole entry): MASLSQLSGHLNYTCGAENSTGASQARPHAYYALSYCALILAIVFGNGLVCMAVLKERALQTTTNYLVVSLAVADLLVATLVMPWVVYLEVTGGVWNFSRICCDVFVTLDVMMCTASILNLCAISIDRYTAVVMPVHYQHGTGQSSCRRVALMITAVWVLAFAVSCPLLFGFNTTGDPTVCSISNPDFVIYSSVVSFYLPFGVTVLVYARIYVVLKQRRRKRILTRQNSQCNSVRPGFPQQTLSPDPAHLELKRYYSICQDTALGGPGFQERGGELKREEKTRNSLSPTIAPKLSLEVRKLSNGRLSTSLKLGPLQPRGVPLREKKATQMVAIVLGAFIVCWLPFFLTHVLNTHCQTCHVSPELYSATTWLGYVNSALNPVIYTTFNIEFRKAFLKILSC
Sequence of D(2) dopamine receptor (P14416 whole entry): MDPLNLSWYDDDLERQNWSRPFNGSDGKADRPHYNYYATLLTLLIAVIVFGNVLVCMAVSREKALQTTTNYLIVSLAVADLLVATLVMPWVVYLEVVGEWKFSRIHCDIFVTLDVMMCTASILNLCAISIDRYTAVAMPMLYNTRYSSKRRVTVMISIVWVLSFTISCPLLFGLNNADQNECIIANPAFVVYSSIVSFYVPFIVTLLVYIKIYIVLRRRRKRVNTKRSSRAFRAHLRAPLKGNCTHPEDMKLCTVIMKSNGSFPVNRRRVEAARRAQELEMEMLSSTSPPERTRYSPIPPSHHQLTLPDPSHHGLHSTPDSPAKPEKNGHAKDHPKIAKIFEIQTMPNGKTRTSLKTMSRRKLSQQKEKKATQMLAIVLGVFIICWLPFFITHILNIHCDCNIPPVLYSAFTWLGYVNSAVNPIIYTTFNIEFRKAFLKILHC

SMILES: FC(F)(F)c1cccc(COC2CCN(Cc3ccc4[nH]cnc4c3)CC2)c1
Ki [3]: 0.073 µM | Ki (D(1B) dopamine receptor): > 10 µM | Ki (D(1A) dopamine receptor): > 10 µM

SMILES: Fc1cc(COC2CCN(Cc3cn4ccccc4n3)CC2)ccc1Cl
Ki ([1]; read-out: Ki): 0.0023 µM

SMILES: Fc1ccc(CN2CCCC23CCN(Cc2cc4ccc(Cl)cc4[nH]2)C3)cc1F (stereo not drawn)
Ki ([1]; read-out: Ki): 0.0055 µM | Ki ([1]; read-out: pKi (converted)): 0.00537 µM | Ki (D(4) dopamine receptor): 0.268 µM | Ki [3]: 0.023 µM | Ki (D(2) dopamine receptor): > 10 µM | Ki (D(3) dopamine receptor): 0.118 µM | Ki (D(1B) dopamine receptor): > 10 µM | Ki (D(1A) dopamine receptor): 2.37 µM

SMILES: Fc1ccc(COC2CCN(Cc3ncc4ccccn34)CC2)cc1F
Ki ([1]; read-out: Ki): 0.143 µM

SMILES: Fc1ccc(CN2CCCC23CCN(Cc2cn4ccccc4n2)C3)cc1F (stereo not drawn)
Ki ([1]; read-out: Ki): 0.0036 µM | Activity [20]: -0.7% | Ki [3]: 0.023 µM | Fu [18]: 2.7% | Ki (D(1A) dopamine receptor): > 10 µM | Fu [19]: 30.2%

SMILES: Fc1cccc(CO[C@H]2CCCN(Cc3cn4ccccc4n3)C2)c1
Ki ([1]; read-out: Ki): 0.49 µM | Ki (D(4) dopamine receptor): 1.21 µM

SMILES: Fc1cc(COC2CCN(Cc3ccc4[nH]ncc4c3)CC2)ccc1Cl
Ki ([1]; read-out: Ki): 0.0007 µM | CLint scaled [22]: 26.3 mL/min/kg | Fu [18]: 7% | Fu [19]: 6.5%

SMILES: Fc1ccc(CN2CCCC3(CCN(Cc4cc5ccc(Cl)cc5[nH]4)C3)C2)cc1F (stereo not drawn)
Ki ([1]; read-out: Ki): 0.0071 µM | Activity [20]: 39% | Ki [3]: 0.03 µM | Ki (D(2) dopamine receptor): > 10 µM | Ki (D(3) dopamine receptor): 0.345 µM | Ki (D(1B) dopamine receptor): > 10 µM | Ki (D(1A) dopamine receptor): 1.53 µM

SMILES: COc1ccc(CN2CCC[C@H](OCc3ccc(C)cc3)C2)cc1F
Ki ([1]; read-out: Ki): 0.0055 µM | Fu [18]: 1.3% | Fu [19]: 2.5%

Continued, values first:

Ki ([1]; read-out: Ki): 0.0031 µM | Ki (D(4) dopamine receptor): 1.16 µM | Ki [2]: 0.0039 µM | Ki [3]: 0.07 µM | Ki (D(1A) dopamine receptor): > 10 µM | t1/2 [4]: 3.68 h | t1/2 [5]: 6.88 h | MRT [6]: 4.54 h | MRT [7]: 8.3 h | Tmax [8]: 0.67 h | Tmax [9]: 1.67 h | Cmax [10]: 401 ng/mL | Cmax [11]: 1890 ng/mL | AUC [12]: 2225 ng·h/mL | AUC(0-inf) [13]: 13900 ng·h/mL | Kp [14]: 4.94 | Kp at 5 h [15]: 2.4 | K(p,uu,brain) [16]: 2.43 | Kp uu at 5 h [17]: 4.88
SMILES: Fc1cc(COC2CCN(Cc3ccc4[nH]cnc4c3)CC2)ccc1Cl

Ki ([1]; read-out: Ki): 0.035 µM
SMILES: FC(F)(F)Oc1cccc(CO[C@H]2CCCN(Cc3cn4ccccc4n3)C2)c1

Ki ([1]; read-out: Ki): 0.0035 µM | Ki (D(4) dopamine receptor): 0.175 µM | Fu [18]: 2.2% | Fu [19]: 8.8%
SMILES: FC(F)(F)c1cccc(COC2CCN(Cc3cn4ccccc4n3)CC2)c1

Ki (D(4) dopamine receptor): 1.56 µM | Activity [21]: 6%
SMILES: Cc1csc(OC[C@@H]2CN(Cc3cn4ccccc4n3)CCO2)n1

Ki ([1]; read-out: Ki): 0.014 µM | Ki (D(4) dopamine receptor): 1.7 µM | Ki [3]: 0.043 µM | Ki (D(1A) dopamine receptor): > 10 µM
SMILES: Cc1c(Cl)cccc1NC(=O)CN1CCC2(CCCN2Cc2ccc(F)c(F)c2)C1 (stereo not drawn)

Ki ([1]; read-out: Ki): 0.052 µM | Ki (D(4) dopamine receptor): 0.0035 µM
SMILES: Fc1ccc2c(CN3CCC(F)(F)[C@H](CCc4ccccc4)C3)c[nH]c2c1

Ki ([1]; read-out: Ki): 0.019 µM | Activity [20]: 23%
SMILES: Cc1c(Cl)cccc1NC(=O)CN1CCC2(CCCN(Cc3ccc(F)c(F)c3)C2)C1 (stereo not drawn)

Ki ([1]; read-out: Ki): 0.031 µM | Activity [20]: 48% | Fu [18]: 13% | Fu [19]: 75%
SMILES: Cn1cnc2cc(CN3CCC(OCc4ccc(Cl)c(F)c4)CC3)ccc21
